Experimental data as given in ChEMBL document CHEMBL1129629, “Orally active, nonpeptide vasopressin V2 receptor antagonists: a novel series of 1-[4-(benzoylamino)benzoyl]-2,3,4,5-tetrahydro-1H-benzazepines and related compounds” (J Med Chem, 1996).

How the values were obtained:
Vasopressin V1a receptor [1] = target: T1, Vasopressin V1a receptor (Rattus norvegicus, UniProt P30560); test: Displacement of [3H]AVP from AVP-V1a receptor binding site in rat liver
Method in brief: (§1)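 Radioligand competition with [3H]AVP on plasma membrane preparations, rat liver for V1a and rat kidney for V2. […] Assays run in duplicate. Reported intraassay variation is under 3% and interassay variation under 20%.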

Vasopressin V2 receptor [2] = target: T2, Vasopressin V2 receptor (Rattus norvegicus, UniProt Q00788); test: Displacement of [3H]-AVP from its AVP-V2 receptor binding site in rat kidney
T2 sequence (Q00788 whole entry): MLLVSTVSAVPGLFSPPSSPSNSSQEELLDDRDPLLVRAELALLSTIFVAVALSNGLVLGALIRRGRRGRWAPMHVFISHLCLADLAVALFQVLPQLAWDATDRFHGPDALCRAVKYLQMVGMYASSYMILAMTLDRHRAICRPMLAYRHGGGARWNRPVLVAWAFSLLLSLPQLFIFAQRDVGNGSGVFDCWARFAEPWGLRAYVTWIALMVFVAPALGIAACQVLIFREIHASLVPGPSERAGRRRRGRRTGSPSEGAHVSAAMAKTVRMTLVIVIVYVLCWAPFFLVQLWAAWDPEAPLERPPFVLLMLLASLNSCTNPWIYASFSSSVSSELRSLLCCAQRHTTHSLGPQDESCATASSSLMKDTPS
Method in brief: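 Radioligand competition with [3H]AVP on plasma membrane preparations, rat liver for V1a and rat kidney for V2. Assays run in duplicate. Reported intraassay variation is under 3% and interassay variation under 20%.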

Rattus norvegicus [3] = test: Dose(mg/kg) required for a 3-fold increase in the 2-h urine volume over the control rats.; assay type: functional
Method in brief: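 Hydrated conscious rats, compound given orally at three or four doses. Spontaneously voided urine collected every 2 h over 8 h. ED3 (mg/kg) read from the dose–response curve as the dose giving a 3-fold rise in 2-h urine volume over control rats. ">" means no 3-fold rise at the highest dose tested.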

Vasopressin V1a receptor [4] = target: T1, Vasopressin V1a receptor; test: Compound was tested for its ability to displace [3H]AVP from its specific binding sites in Rat liver (AVP-V1a receptor).; method in brief: as §1
Vasopressin V2 receptor [5] = target: T2, Vasopressin V2 receptor; test: Compound was tested for its ability to displace [3H]AVP from its specific binding sites in rat Kidney (AVP-V2 receptor).; method in brief: as §1
Rattus norvegicus [6] = test: UV values mean 2-h urine volume (mL) when the compound was administered orally at a dose of 10 mg/kg; assay type: functional; details: route oral
Method in brief: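 Conscious rats dosed orally at 10 mg/kg, with urine voided spontaneously. The value is urine volume (mL) collected over the first 2 h, given as mean ± SEM of 4 rats and set against control rats (n = 4).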

T1 sequence (P30560 whole entry): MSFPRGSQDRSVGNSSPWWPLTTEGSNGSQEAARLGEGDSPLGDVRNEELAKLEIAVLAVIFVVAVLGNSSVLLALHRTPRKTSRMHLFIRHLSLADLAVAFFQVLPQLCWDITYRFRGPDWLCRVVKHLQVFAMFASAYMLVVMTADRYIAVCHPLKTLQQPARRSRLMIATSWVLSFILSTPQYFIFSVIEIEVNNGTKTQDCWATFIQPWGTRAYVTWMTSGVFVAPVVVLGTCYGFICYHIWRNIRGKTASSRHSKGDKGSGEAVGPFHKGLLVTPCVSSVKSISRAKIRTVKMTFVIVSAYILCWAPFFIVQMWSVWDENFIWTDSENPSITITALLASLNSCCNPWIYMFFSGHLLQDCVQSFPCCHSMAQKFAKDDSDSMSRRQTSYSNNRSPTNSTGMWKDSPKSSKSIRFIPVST

| Structure (SMILES) | IC50 (Vasopressin V1a receptor [1]) [µM] | IC50 (Vasopressin V2 receptor [2]) [µM] | IC50 (Vasopressin V1a receptor [4]) [µM] | IC50 (Vasopressin V2 receptor [5]) [µM] | ED3 (Rattus norvegicus [3]) [mg/kg] | Activity (Rattus norvegicus [6]) [mL] |
| --- | --- | --- | --- | --- | --- | --- |
| CN(C)C1CCCN(C(=O)c2ccc(NC(=O)c3ccccc3N)cc2)c2ccccc21 (stereo not given) | 1.9 | 0.19 |  |  |  |  |
| CN(C)C1CCCN(C(=O)c2ccc(NC(=O)c3ccccc3[N+](=O)[O-])cc2)c2ccccc21 (stereo not given) | 2.6 | 0.071 |  |  |  |  |
| CC(=O)Nc1ccc(C(=O)N2CCCc3ccccc32)cc1 | 74 | > 100 |  |  |  |  |
| CC(=O)O/N=C1\CCCN(C(=O)c2ccc(NC(=O)c3ccccc3C)cc2)c2ccccc21 |  |  | 2.3 | 0.058 | > 30 |  |
| O=C(Nc1ccccc1)Nc1ccc(C(=O)N2CCCCc3ccccc32)cc1 | 0.76 | 0.18 |  |  |  |  |
| COc1ccccc1C(=O)Nc1ccc(C(=O)N2CCCc3ccccc32)cc1 | 1.91 | 2.1 |  |  |  |  |
| O=C(Nc1ccc(C(=O)N2CCCc3ccccc32)cc1)c1ccccc1 | 1.6 |  |  |  |  |  |
| CCCCOc1ccc(C(=O)Nc2ccc(C(=O)N3CCCc4ccccc43)cc2)cc1 | > 100 | > 100 |  |  |  |  |
| Cc1ccccc1C(=O)Nc1ccc(C(=O)N2CCCC(N(C)CC#N)c3ccccc32)cc1 (stereo not given) | 3.2 | 0.025 |  |  | >30 |  |
| O=C(Nc1ccc(C(=O)N2CCCc3ccccc32)cc1)c1cccc(Cl)c1 | 6.4 |  |  |  |  |  |
| O=C(Nc1cccc(C(=O)N2CCCc3ccccc32)c1)c1ccccc1 | > 100 | 40 |  |  |  |  |
| O=C(Nc1ccccc1C(=O)N1CCCc2ccccc21)c1ccccc1 | 88 | 22 |  |  |  |  |
| Cc1ccc(C(=O)Nc2ccc(C(=O)N3CCCc4ccccc43)cc2)cc1C | > 100 | 1.2 |  |  |  |  |
| CN(C)C1CCCN(C(=O)c2ccc(NC(=O)c3cc(Cl)cc(Cl)c3)cc2)c2ccccc21 (stereo not given) | 2.6 | 0.02 |  |  |  |  |
| O=C(Nc1ccc(C(=O)N2CCCc3ccccc32)cc1)c1ccc(Cl)cc1 | 5.1 | 1.9 |  |  |  |  |
| O=C(Nc1ccc(C(=O)N2CCCc3ccccc32)cc1)c1ccccc1[N+](=O)[O-] | 2.7 | 0.53 |  |  |  |  |
| O=C(CCc1ccccc1)Nc1ccc(C(=O)N2CCCc3ccccc32)cc1 | 2.3 | 6.1 |  |  |  |  |
| CNC1CCCN(C(=O)c2ccc(NC(=O)c3ccccc3C)cc2)c2ccccc21 (stereo not given) | 0.72 | 0.024 |  |  | 4.6 | 8.3 |
| O=C(Nc1ccc(C(=O)N2CCCc3ccccc32)cc1)c1cc(Cl)cc(Cl)c1 | 9.4 | 0.082 |  |  |  |  |
| Cc1ccccc1C(=O)N(C)c1ccc(C(=O)N2CCCC(N(C)C)c3ccccc32)cc1 (stereo not given) | 19 | 1 |  |  |  |  |
| Cc1cccc(C(=O)Nc2ccc(C(=O)N3CCCc4ccccc43)cc2)c1 | 3.1 | 0.68 |  |  |  |  |
| CCOc1ccc(C(=O)Nc2ccc(C(=O)N3CCCc4ccccc43)cc2)cc1 | 14 | > 100 |  |  |  |  |

| Structure (SMILES) | IC50 (Vasopressin V1a receptor [1]) [µM] | IC50 (Vasopressin V2 receptor [2]) [µM] | IC50 (Vasopressin V1a receptor [4]) [µM] | IC50 (Vasopressin V2 receptor [5]) [µM] | ED3 (Rattus norvegicus [3]) [mg/kg] | Activity (Rattus norvegicus [6]) [mL] |
| --- | --- | --- | --- | --- | --- | --- |
| O=C(Nc1ccc(C(=O)N2CCCc3ccccc32)cc1)c1cccc([N+](=O)[O-])c1 | 16 | 0.76 |  |  |  |  |
| Cc1ccccc1C(=O)Nc1ccc(C(=O)N2CCOc3ccccc32)cc1 | 7.7 | 4.1 |  |  |  |  |
| CCNC1CCCN(C(=O)c2ccc(NC(=O)c3ccccc3C)cc2)c2ccccc21 (stereo not given) | 1.6 | 0.029 |  |  | 8 | 5.4 |
| O=C(c1ccc(NS(=O)(=O)c2ccccc2)cc1)N1CCCCc2ccccc21 | 2.5 | 1.6 |  |  |  |  |
| COc1ccc(C(=O)Nc2ccc(C(=O)N3CCCc4ccccc43)cc2)cc1 | 2.2 | 1.8 |  |  |  |  |
| CC(=O)Nc1ccccc1C(=O)Nc1ccc(C(=O)N2CCCC(N(C)C)c3ccccc32)cc1 (stereo not given) | 16 | 0.64 |  |  |  |  |
| CN(C)C1CCCN(C(=O)c2ccc(NC(=O)c3ccccc3Cl)cc2)c2ccccc21 (stereo not given) | 3 | 0.027 |  |  | 4.2 | 7 |
| O=C(Nc1ccc(C(=O)N2CCCc3ccccc32)cc1)c1ccccc1Cl | 1.6 | 0.42 |  |  |  |  |
| O=C(Nc1ccc(C(=O)N2CCCC(N3CCCCC3)c3ccccc32)cc1)c1ccccc1Cl (stereo not given) | 2.8 | 0.14 |  |  |  |  |
| Cc1ccccc1C(=O)Nc1ccc(C(=O)N2CCOCc3ccccc32)cc1 | 0.63 | 0.3 |  |  |  |  |
| COc1ccccc1C(=O)Nc1ccc(C(=O)N2CCCC(N(C)C)c3ccccc32)cc1 (stereo not given) | 1 | 0.077 |  |  |  |  |
| CNC(=O)NC1CCCN(C(=O)c2ccc(NC(=O)c3ccccc3C)cc2)c2ccccc21 (stereo not given) | 2.8 | 0.096 |  |  |  |  |
| CC(C)C(=O)Nc1ccc(C(=O)N2CCCc3ccccc32)cc1 | 2.4 | 8.1 |  |  |  |  |
| Cc1ccccc1C(=O)Nc1ccc(C(=O)N2CCCC(O)c3ccccc32)cc1 (stereo not given) | 0.14 | 0.029 |  |  |  | 3.6 |
| O=C(Nc1ccc(C(=O)N2CCCc3ccccc32)cc1)c1ccc([N+](=O)[O-])cc1 | > 100 | 6.5 |  |  |  |  |
| Cc1ccccc1C(=O)Nc1ccc(C(=O)N2CCCC(N(C)CC(N)=O)c3ccccc32)cc1 (stereo not given) |  |  |  |  | 6.4 | 6.2 |
| Cc1ccc(C(=O)Nc2ccc(C(=O)N3CCCC(N(C)C)c4ccccc43)cc2)cc1 (stereo not given) | 26 | 0.044 |  |  |  |  |
| CN(C)C1CCCN(C(=O)c2ccc(NC(=O)c3ccccc3)cc2)c2ccccc21 (stereo not given) | 3 | 0.027 |  |  | >30 |  |
| CCCNC1CCCN(C(=O)c2ccc(NC(=O)c3ccccc3C)cc2)c2ccccc21 (stereo not given) | 0.89 | 0.05 |  |  | 6.6 | 5.6 |
| Cc1ccccc1C(=O)Nc1ccc(C(=O)N2CCCC(N)c3ccccc32)cc1 (stereo not given) | 0.39 | 0.032 |  |  |  |  |
| O=C(Nc1ccc(C(=O)N2CCCc3ccccc32)cc1)c1cccnc1 | 11 | 7.6 |  |  |  |  |
| O=C(Nc1ccc(C(=O)N2CCCCc3ccccc32)cc1)c1ccccc1Cl | 0.045 | 0.029 |  |  |  |  |

Now from value to compound, other results behind:

| IC50 (Vasopressin V1a receptor [1]) [µM] | IC50 (Vasopressin V2 receptor [2]) [µM] | IC50 (Vasopressin V1a receptor [4]) [µM] | IC50 (Vasopressin V2 receptor [5]) [µM] | Structure (SMILES) | ED3 (Rattus norvegicus [3]) [mg/kg] | Activity (Rattus norvegicus [6]) [mL] |
| --- | --- | --- | --- | --- | --- | --- |
| 2.8 |  |  |  | COc1cccc(C(=O)Nc2ccc(C(=O)N3CCCc4ccccc43)cc2)c1 |  |  |
| 2.4 | 0.014 |  |  | Cc1cccc(C(=O)Nc2ccc(C(=O)N3CCCC(N(C)C)c4ccccc43)cc2)c1 (stereo not given) | >30 |  |
| 1.7 | 1.7 |  |  | O=C(Nc1ccc(C(=O)N2CCCc3ccccc32)cc1)c1ccsc1 |  |  |
| 0.98 | 0.029 |  |  | CCOC(=O)CN(C)C1CCCN(C(=O)c2ccc(NC(=O)c3ccccc3C)cc2)c2ccccc21 (stereo not given) | >30 |  |
| 1.3 | 0.013 |  |  | CN(C)C1CCCN(C(=O)c2ccc(NC(=O)c3ccc(Cl)cc3Cl)cc2)c2ccccc21 (stereo not given) |  |  |
| 10 | 1.4 |  |  | Cc1ccc(C(=O)Nc2ccc(C(=O)N3CCCc4ccccc43)cc2)cc1 |  |  |
| 1.2 | 0.022 |  |  | CCCN(C)C1CCCN(C(=O)c2ccc(NC(=O)c3ccccc3C)cc2)c2ccccc21 (stereo not given) | 4.9 | 8.3 |
| 4.3 | 7.1 |  |  | CCCC(=O)Nc1ccc(C(=O)N2CCCc3ccccc32)cc1 |  |  |
|  |  | 7.8 | 0.79 | O=C(Nc1ccc(C(=O)N2CCCCc3ccccc32)cc1)Oc1ccccc1 |  |  |
| 1.4 |  |  |  | Cc1ccccc1C(=O)Nc1ccc(C(=O)N2CCCC(N(C)C)c3ccccc32)cc1 (stereo not given) [MOZAVAPTAN] | 3.8 | 12.3 |
| 1.4 |  |  |  | Cc1ccccc1C(=O)Nc1ccc(C(=O)N2CCCc3ccccc32)cc1 |  |  |
| > 100 | 0.25 |  |  | O=C(Nc1ccc(C(=O)N2CCCc3ccccc32)cc1)c1ccc(Cl)cc1Cl |  |  |
| 1.8 | 0.17 |  |  | Cc1ccccc1C(=O)Nc1ccc(C(=O)N2CCN(C)Cc3ccccc32)cc1 |  |  |
| 1.2 | 0.11 |  |  | Cc1ccccc1C(=O)Nc1ccc(C(=O)N2CCCOc3ccccc32)cc1 |  |  |
| 4 | 6.4 |  |  | O=C(Nc1ccc(C(=O)N2CCCc3ccccc32)cc1)c1ccco1 |  |  |
| 3.3 | 0.21 |  |  | Cc1ccc(C(=O)Nc2ccc(C(=O)N3CCCc4ccccc43)cc2)c(C)c1 |  |  |
| 5.1 | 0.4 |  |  | Cc1ccccc1C(=O)Nc1ccc(C(=O)N2CCN(C)c3ccccc32)cc1 |  |  |
| 3.2 | 0.15 |  |  | CC(=O)NC1CCCN(C(=O)c2ccc(NC(=O)c3ccccc3C)cc2)c2ccccc21 (stereo not given) | >30 |  |
| 3.2 | 1 |  |  | O=C(Cc1ccccc1)Nc1ccc(C(=O)N2CCCc3ccccc32)cc1 |  |  |
